Key:
[1] = tested on: TSGH; assay: In vitro cytotoxic activity against human TSGH cell line of stomach carcinoma; format: functional, cell-based
Procedure, shortened: (§1)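 Cells kept in RPMI-1640 with 5% fetal bovine serum; log-phase cells seeded at 5000 cells/mL/well, exposed to various drug concentrations for 72 h. Growth read by methylene blue dye assay; IC50 (50% growth inhibition versus control) derived graphically. Mean and SD of at least three independent experiments.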

[2] = target: Tubulin (Bos taurus, UniProt Q6B856+Q862L2+Q862F3); assay: Inhibitory concentration required against MAP-rich tubulin polymerization; format: functional
[3] = tested on: HT-29; assay: In vitro cytotoxic activity against human HT-29 cell line of colorectal carcinoma; format: functional, cell-based; procedure, shortened: as §1
[4] = tested on: KB; assay: In vitro cytotoxic activity against human KB cell line of epidermoid carcinoma; format: functional, cell-based; procedure, shortened: as §1
[5] = target: Tubulin alpha chain (Sus scrofa) (UniProt P02550); assay: Ability to inhibit 3[H]Colchicine binding to colchicine-binding domain of tubulin; Strong inhibition
Tubulin alpha chain (Sus scrofa), sequence (P02550 whole entry, looked up, the tested form may be a part): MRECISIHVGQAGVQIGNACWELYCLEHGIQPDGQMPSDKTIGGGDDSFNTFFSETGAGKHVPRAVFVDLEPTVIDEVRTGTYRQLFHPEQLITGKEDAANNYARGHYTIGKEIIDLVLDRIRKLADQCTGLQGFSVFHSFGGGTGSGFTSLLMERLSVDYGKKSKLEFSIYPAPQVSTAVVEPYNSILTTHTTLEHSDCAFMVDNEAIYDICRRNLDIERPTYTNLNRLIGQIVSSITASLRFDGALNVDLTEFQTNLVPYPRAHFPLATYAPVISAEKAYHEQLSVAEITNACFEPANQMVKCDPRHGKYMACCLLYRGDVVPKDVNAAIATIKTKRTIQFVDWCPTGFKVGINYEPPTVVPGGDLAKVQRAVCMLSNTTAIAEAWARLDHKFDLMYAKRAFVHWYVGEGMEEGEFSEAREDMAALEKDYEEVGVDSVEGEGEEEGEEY

[6] = tested on: KB; assay: In vitro cytotoxic activity against human KB-VIN10 cell line overexpressing P-gp 170/MDR; format: functional, cell-based
Procedure, shortened: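 Vincristine-selected P-gp170/MDR-overexpressing KB line, maintained with 10 nM vincristine, then grown drug-free for 3 days before use. Log-phase cells seeded at 5000 cells/mL/well, exposed 72 h to various drug concentrations; methylene blue dye readout, IC50 (50% growth inhibition versus control) taken graphically. Mean and SD, at least three independent experiments.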

[7] = target: Tubulin alpha chain (Sus scrofa) (UniProt P02550); assay: Ability to inhibit 3[H]Colchicine binding to colchicine-binding domain of tubulin; Weak inhibition
[8] = target: Tubulin alpha chain (Sus scrofa) (UniProt P02550); assay: Ability to inhibit 3[H]Colchicine binding to colchicine-binding domain of tubulin; effective inhibition

SMILES | IC50 [1] [µM] | IC50 [2] [µM] | IC50 [3] [µM] | IC50 [4] [µM] | inhibition [5] | IC50 [6] [µM] | inhibition [7] | inhibition [8]
COc1ccc(C(=O)c2cc(OC)c(OC)c(OC)c2)cc1N | 0.033 | 0.3 | 0.033 | 0.032 | Strong inhibition | 0.031 | – | –
COc1ccc(N)cc1C(=O)c1cc(OC)c(OC)c(OC)c1 | 0.497 | 2.9 | 0.4 | 0.306 | – | 0.324 | Weak inhibition | –
COc1cc(C(=O)c2ccc(Cl)c(N)c2)cc(OC)c1OC | 4 | 11 | 4 | 0.8 | – | 3.8 | – | –
COc1cc(C(=O)c2cc(N)ccc2Cl)cc(OC)c1OC | 0.157 | 0.6 | 0.163 | 0.18 | – | 0.125 | – | effective inhibition
COc1cc(N)cc(C(=O)c2cc(OC)c(OC)c(OC)c2)c1 | 0.157 | 2.6 | 0.163 | 0.59 | – | 0.307 | – | –
CCOc1ccc(C(=O)c2cc(OC)c(OC)c(OC)c2)cc1N | 0.042 | 0.7 | 0.045 | 0.059 | – | 0.04 | – | –
COc1ccc(Cc2cc(OC)c(OC)c(OC)c2)cc1N | > 10 | > 50 | > 10 | > 10 | – | > 10 | – | –
COc1cc(C(=O)c2ccc(OC(C)C)c(N)c2)cc(OC)c1OC | 0.9 | 6.4 | 1.3 | 0.9 | – | 0.8 | – | –
COc1ccc(C(=O)c2cc(OC)c(OC)c(OC)c2)cc1O [PHENSTATIN] | 0.17 | 0.4 | 0.56 | 0.03 | – | 0.03 | – | –
COc1cc(C(=O)c2ccc(Cl)cc2N)cc(OC)c1OC | 0.8 | 2.7 | 1 | 0.71 | – | 0.8 | – | –
COc1ccc(C(=O)c2cc(OC)c(OC)c(OC)c2)c(N)c1 | 0.026 | 0.4 | 0.042 | 0.032 | Strong inhibition | 0.024 | – | –
COc1ccc(/C=C\c2cc(OC)c(OC)c(OC)c2)cc1N | 0.0077 | – | 0.0079 | 0.0082 | – | 0.0075 | – | –
COc1ccc(/C=C\c2cc(OC)c(OC)c(OC)c2)cc1O [COMBRETASTATIN A4] | 0.045 | – | 0.26 | 0.0021 | – | 0.0024 | – | –
COc1cc(C(=O)c2cc(N)cc(Cl)c2)cc(OC)c1OC | 1.5 | 17 | 1.9 | 1.4 | – | 2.9 | – | –
CCCOc1ccc(C(=O)c2cc(OC)c(OC)c(OC)c2)cc1N | 4.8 | 42 | 9 | 3.8 | – | 8.6 | – | –
COc1cc(C(=O)c2cc(Cl)ccc2N)cc(OC)c1OC | 0.185 | 0.1 | 0.218 | 0.195 | – | 0.162 | – | –
COc1ccc(N)c(C(=O)c2cc(OC)c(OC)c(OC)c2)c1 | 0.1 | 1 | 0.148 | 0.127 | – | 0.352 | – | –

Reference: ChEMBL document CHEMBL1137079, “Synthesis and structure-activity relationships of 3-aminobenzophenones as antimitotic agents” (J Med Chem, 2004)
